Compound activity as filed in PubChem BioAssay.
Most compounds without a hit are left out; they make up all but 2.9% or so of the library.
PAX8 reporter: inhibitors of PAX8 transcriptional activity in RMG-I cells. AID 652154. RMG-I TPO-luciferase reporter, SteadyGlo, 24 h. 360,000 compounds, 1.2% hits. inhibition, % at 12.6 µM;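 active means mean replicate inhibition at least 60% with every replicate also reaching 60%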;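 further: luciferase light reporting Pax8 driven TPO promoter activity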
Cneo AK release: causes C. neoformans cell lysis; adenylate kinase release luminescence, 4 h; normalised: neutral wells 0, clomiphene wells 100; lysis activity, % at 15 µM; 360,000 compounds, 0.2% hits; AID 651654;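 active means mean lysis activity across replicates of at least 80%, whatever share of replicates individually reach that level; inactive means mean lysis activity below 80%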
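Test system: log-phase Cryptococcus neoformans yeast cells; Quantity: yeast cell density of 5 × 10^6 cells/mL; Buffer or medium: YPD; Doses: single compound concentration per well; Timing: 4 h at 37 °C static, read 1 h later; Measured by: AK luminescence; Read-out basis: lysis from increased AK signal; Control set: Clomiphene as positive control.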
Env fusion inh: blocks HIV Env-driven cell-cell fusion | AID 651610 | 360,000 compounds, 1.1% hits | HeLa-JRFL Env/CEM21 cell fusion, luciferase | inhibition, % at 12.3 µM;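 active means mean replicate inhibition score of at least 50 and every replicate individually at or above 50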
CDK5 p35 inh: inhibitors of human CDK5/p35 kinase | Q00535+Q15078 | Recombinant CDK5/p35, ADP-Glo luminescence, 60 min | inhibition, % at 10 µM | 330,000 compounds, 0.01% hits | AID 488839;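 active means highest replicate inhibition of at least 50% and at least 75% of replicates reaching 50%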
Target sequence (Q00535 whole entry, looked up): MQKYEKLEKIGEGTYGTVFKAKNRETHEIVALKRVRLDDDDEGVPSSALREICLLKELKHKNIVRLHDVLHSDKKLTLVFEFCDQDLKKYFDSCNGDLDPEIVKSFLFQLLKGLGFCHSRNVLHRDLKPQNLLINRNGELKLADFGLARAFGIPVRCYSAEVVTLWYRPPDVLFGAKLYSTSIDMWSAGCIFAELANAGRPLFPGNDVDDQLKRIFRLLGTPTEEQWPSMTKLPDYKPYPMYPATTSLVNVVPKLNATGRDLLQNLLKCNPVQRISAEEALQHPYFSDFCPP
Target sequence (Q15078 whole entry, looked up): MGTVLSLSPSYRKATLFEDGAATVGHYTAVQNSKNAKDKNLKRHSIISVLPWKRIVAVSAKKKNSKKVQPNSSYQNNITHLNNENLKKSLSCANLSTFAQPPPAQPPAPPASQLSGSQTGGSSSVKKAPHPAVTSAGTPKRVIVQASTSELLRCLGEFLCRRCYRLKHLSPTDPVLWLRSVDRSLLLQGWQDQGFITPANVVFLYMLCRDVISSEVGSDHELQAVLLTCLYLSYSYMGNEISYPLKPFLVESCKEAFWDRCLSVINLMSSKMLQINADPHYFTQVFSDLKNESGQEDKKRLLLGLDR
GSIS activator: GLuc luminescence reporter in INS-1E cells, primary screen for activators of glucose-dependent secretion of insulin. 370,000 compounds, 0.61% hits. AID 743287. activation, % at 16.6 µM. INS-1E GLuc reporter insulin secretion, 2-3 h;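 active means lowest replicate activation of at least 40%, so every replicate reaches that level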
dFosB activator: activators of mouse delta FosB homodimer. P13346. activation, % at 25 µM. purified delta FosB, TAMRA-CDK5 oligo fluorescence polarization; percent of positive-control signal above neutral wells. 340,000 compounds, 0.99% hits;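 active means mean activation above about 17%, with every replicate also reaching it, limit read from the data, passing the limit was not always enough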
Numbers stand for hits; n = inactive; u = inconclusive; x = no result given; [ ] = remark or other dose.

SMILES | PAX8 reporter | Cneo AK release | Env fusion inh | CDK5 p35 inh | GSIS activator | dFosB activator
CC(C)NC(=O)Nc1ccc2c(c1)CC(=O)N([C@@H](C)CO)C[C@H](C)[C@@H](CN(C)Cc1ccncc1)O2 | n | n | x | x | n | x
Cc1ccc2[nH]c3c(N4CCN(Cc5ccccc5)CC4)ncnc3c2c1 | x | n | 97 | n | x | n
O=C(Cn1ncc(Cl)c(Cl)c1=O)NC(=O)NC1CCCCC1 | 91 | x | 61 | n | x | n
C/C=C/c1cnc2c(c1)C(=O)N([C@@H](C)CO)C[C@@H](C)[C@H](CN(C)C(=O)NCCC)O2 | x | n | n | x | n | x
CCOC(=O)/C=C/[C@H]1CCc2cccc(Cl)c2O1 | n | n | n | n | n | n
Cc1noc(C)c1S(=O)(=O)N(C)C[C@H]1OCCCC[C@@H](C)Oc2ccc(NC(=O)Nc3ccc(C(F)(F)F)cc3)cc2C(=O)N([C@@H](C)CO)C[C@H]1C | x | n | n | x | n | x
COc1ccc(NC(=O)CSc2nnc3ccc(-c4cccnc4)nn23)c(OC)c1 | n | n | n | n | 70 | n
COc1ccc(CCNC(=O)COC(=O)c2cccs2)cc1 | 83 | x | n | n | n | n
CNC[C@H]1Oc2cc(C#CC(C)(C)O)ccc2S(=O)(=O)N([C@H](C)CO)C[C@H]1C | x | n | n | x | n | x
CC(C)c1ccc(C2N3CC4([N+](=O)[O-])CN2CC([N+](=O)[O-])(C3)C4(C)C)cc1 (stereo not given) | n | x | n | n | n | n
Oc1ccc2ccccc2c1N=Nc1ccc(F)cc1 | n | n | n | n | n | 104
Cc1ccc(OCCCCN2CCC(C)CC2)c(Br)c1 | x | n | n | n | n | n
C(=N\Nc1nc(Nc2ccccc2)nc(N2CCOCC2)n1)/c1c[nH]c2ccccc12 | x | x | 70 | x | x | x
C[C@H](CO)N1C[C@H](C)[C@H](CN(C)C(=O)Nc2cccc(F)c2)Oc2cc(/C=C/c3ccccc3)ccc2S1(=O)=O | n | n | n | x | n | x
Cc1ccc(-c2nnn(CC(=O)N(CC3CCCO3)C(C(=O)NC3CCCCC3)c3ccc(F)cc3)n2)o1 (stereo not given) | x | n | 116 | n | n | 25
C[C@H]1CN([C@@H](C)CO)S(=O)(=O)c2ccc(-c3ccccc3)cc2O[C@@H]1CN(C)C(=O)C1CCC1 | x | x | n | x | n | x
C[C@H]1CN([C@@H](C)CO)C(=O)Cc2cc(NC(=O)Cc3ccccc3)ccc2O[C@H]1CN(C)CC1CCCCC1 | n | n | n | x | n | x
COc1ccc(OC)c(CNC(=O)C2CCCN(S(=O)(=O)N3CCC(C)CC3)C2)c1 (stereo not given) | n | n | n | x | n | n
COc1cc(NC(=O)c2cccnc2Sc2ccc(C)c(C)c2)cc(OC)c1OC | n | n | n | n | n | n
COc1cc(C2c3cc4c(cc3CC3COC(=O)N32)OCO4)cc(OC)c1OC (stereo not given) | 72 | x | n | n | x | n
Cc1onc(-c2ccccc2)c1C(=O)Nc1nnc(C(C)C)s1 | n | n | n | n | n | n
NC(=S)N/N=C/c1coc2c(ccc3ccccc32)c1=O | n | n | n | n | n | n
Cc1cccn2cc(CNS(=O)(=O)c3ccc4ccccc4c3)nc12 | n | n | u | n | 65 | n
Cc1cc(C)c2nc(NNC(=O)c3ccc(S(=O)(=O)N4CCc5ccccc5C4)cc3)sc2c1 | 61.7 | n | n | n | x | n
CCOc1ccc(-c2nnc(-c3ccccc3)n2-c2ccccc2)cc1 | n | n | n | n | x | n
SMILES | PAX8 reporter | Cneo AK release | Env fusion inh | CDK5 p35 inh | GSIS activator | dFosB activator
CSc1ncccc1C(=O)OCc1ccccc1 | x | n | x | n | 47 | n
CCN(CCO)Cc1csc2cc(C)ccc12 | n | x | n | n | 47 | n
CCCCn1c(=O)[nH]c(=O)c2c1nc(-c1ccc([N+](=O)[O-])cc1)n2CC | n | n | n | n | 191 | n
CCOc1ccc(CCNC(=O)COC(=O)c2cccnc2Cl)cc1OCC | n | n | n | n | n | n
Cc1nc2ccc(NC(=O)c3cc(S(=O)(=O)N(C)c4ccccc4)ccc3Cl)cc2s1 | x | x | 87 | n | n | n
COc1ccc(S(=O)(=O)N(C)C[C@@H]2OCCCC[C@H](C)Oc3ccc(NC(=O)c4ccccc4)cc3C(=O)N([C@@H](C)CO)C[C@H]2C)cc1 | n | n | n | x | n | x
CNc1nc(Sc2ccccc2)cc(C(F)(F)F)n1 | n | n | n | n | 51 | n
Cc1ccc2[nH]c3c(=O)[nH]ncc3c2c1 | n | n | 66 | n | n | n
Cc1cccc(S(=O)(=O)N(C)C[C@H]2OCc3ccccc3-c3c(n(C)c4ccccc34)C(=O)N([C@H](C)CO)C[C@@H]2C)c1 | x | n | x | x | n | x
Cc1ccc(S(=O)(=O)N(C)C[C@@H]2Oc3cc(Br)ccc3S(=O)(=O)N([C@H](C)CO)C[C@@H]2C)cc1 | n | n | 63[16.7 µM] | x | n | x
CCOc1ccccc1Nc1cc2n(c(=O)n1)CCc1cc(OC)c(OC)cc1-2 | n | x | n | n | 76 | n
C[C@@H]1CN([C@H](C)CO)C(=O)c2cc(NC(=O)c3ccccc3)ccc2O[C@@H](C)CCCCO[C@H]1CN(C)Cc1ccc(Cl)c(Cl)c1 | x | x | x | x | n | x
C[C@H](O)[C@@H]1C(=O)N2CCc3c([nH]c4cccc(-c5ccccc5)c34)[C@@H]2C[C@@H]1N(C)C(=O)OCc1ccccc1 | n | x | 71.2 | x | n | x
O=C(Nc1ccn(Cc2ccccc2F)n1)c1ccc(COc2ccccc2Cl)cc1 | x | n | 60 | n | x | n
COCCNC(=O)C[C@H]1CC[C@@H]2[C@H](COC[C@H](O)CN2S(=O)(=O)c2ccccc2C)O1 | n | 103 | x | x | n | x
CC(C)CCN1CCC(CN2C(=S)NC[C@@H]2Cc2ccccc2)CC1 | n | n | x | n | n | n
CO[C@H]1CN(C)C(=O)c2ccc(NS(=O)(=O)c3ccccc3Cl)cc2OC[C@H](C)NC[C@@H]1C | x | n | n | x | n | x
C[C@H]1CN([C@@H](C)CO)C(=O)c2cc(NS(=O)(=O)c3ccccc3)ccc2O[C@@H]1CN(C)C(=O)Nc1ccccc1 | n | n | n | x | n | x
CCNc1nc(NCC)nc(Nn2cnnc2)n1 | x | n | x | n | 56.3 | n
Cc1ccc(OCCN2CCN(c3nc(NCc4ccco4)c4ccccc4n3)CC2)cc1 | x | n | x | n | n | 27
Fc1cccc(Cc2c(-c3ccco3)nc3ccc(Br)cn23)c1 | n | n | n | x | n | x
CCOC(=O)c1c(CSCc2ccccc2)oc2ccc(O)c(CN(C)C)c12 | n | n | 58 | n | n | n
COc1cc(NC2c3ccccc3C(=O)N2Cc2ccccc2)cc(OC)c1OC (stereo not given) | n | n | 72.5 | n | n | n
CNC[C@@H]1OCCCC[C@H](C)Oc2ccc(NC(=O)NC(C)C)cc2C(=O)N([C@H](C)CO)C[C@H]1C | n | 117 | n | x | n | x
O=C(Nc1ccc(N2CCCC2)cc1)c1ccc(Br)o1 | x | n | x | n | x | 40
Cc1nn(C)cc1NC(=O)C[C@H]1CC[C@@H]2[C@@H](COc3ccc(NC(=O)Nc4cccc(Cl)c4)cc3C(=O)N2C)O1 | n | n | x | x | n | x
Cc1cc(CCNC=O)c(C)c2c1oc1ccccc12 | x | x | n | n | 57 | n
COc1ccccc1-c1ccc2c(c1)[C@H]1[C@H](CCN1C(=O)C1CCCCC1)[C@@H](CO)N2 | 90 | n | x | x | n | x
